Converted amounts (≈) assume the structure as drawn. The source made the active and inactive calls. The calls are words filed in the database; no cut-off is given here.
How the values were obtained:
[1] = tested on: HCT-116; assay: Antiproliferative activity against human HCT116 cells after 72 hrs by CellTiterGlo assay; conditions: HCT-116, 72 h
[2] = tested on: A-375; assay: Antiproliferative activity against human A375 cells after 72 hrs by CellTiterGlo assay; conditions: A-375, 72 h
[3] = molecular target: T1, Dual specificity mitogen-activated protein kinase kinase 1 (Homo sapiens, UniProt Q02750); assay: Inhibition of MEK1-mediated ERK1 phosphorylation after 30 mins by HTRF assay
[4] = AUC in rat at 1 mg/kg, iv; assay type: ADME, organism-based; set-up: dose 1 mg/kg, route intravenous; conditions: plasma
[5] = Ratio of EC50 for human HCT116 cells to IC50 for MEK1-mediated ERK1 phosphorylation; set-up: species or system HCT-116
[6] = Plasma protein binding in rat; assay type: ADME, cell-free; conditions: read-out: PPB (converted)
[7] = molecular target: T1, Dual specificity mitogen-activated protein kinase kinase 1; assay: Inhibition of MEK1-mediated ERK1 phosphorylation in human A375 cells after 2 hrs by immunofluorescence high content imaging
[8] = Oral bioavailability in rat at 5 mg/kg; assay type: ADME, organism-based; conditions: in vivo
In short: (§1)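 Oral PK: rat dosed 5 mg/kg PO as solution; mouse dosed 25 mg/kg PO as suspension. Plasma AUC (μM·h) and bioavailability F (%) determined.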

[9] = Volume of distribution at steady state in rat at 1 mg/kg, iv; assay type: ADME, organism-based; set-up: dose 1 mg/kg, route intravenous; conditions: in vivo, read-out: Vdss
[10] = AUC in rat at 5 mg/kg, po; assay type: ADME, organism-based; set-up: dose 5 mg/kg, route oral; conditions: plasma; in short: as §1
[11] = Ratio of EC50 for human A375 cells to IC50 for MEK1-mediated ERK1 phosphorylation; set-up: species or system A-375
[12] = tested on: A-375; assay: Ratio of EC50 for human HCT116 cells to EC50 for human A375 cells; assay type: functional
[13] = molecular target: T1, Dual specificity mitogen-activated protein kinase kinase 1; assay: Inhibition of MEK1-mediated ERK1 phosphorylation in human HCT116 cells after 2 hrs by immunofluorescence high content imaging
[14] = Clearance in rat at 1 mg/kg, iv; assay type: ADME, organism-based; set-up: dose 1 mg/kg, route intravenous; conditions: in vivo
[15] = Half life in rat at 1 mg/kg, iv; assay type: ADME, organism-based; set-up: dose 1 mg/kg, route intravenous; conditions: in vivo
[16] = tested on: HCT-116; assay: Antitumor activity against human HCT116 cells xenografted in nude nu/nu mouse assessed as tumor growth inhibition at 25 and 75 mg/kg, po administered QD for 3 weeks relative to vehicle-treated; assay type: functional, organism-based; set-up: dose 75 mg/kg
In short: (§2)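 HCT116 colorectal xenografts in nude mice; animals randomized, dosed orally once daily for 3 weeks at 5, 25 or 75 mg/kg vs vehicle. Tumor volume and body weight tracked; animals euthanized at tumor volume >2000 mm³ or body weight loss >20%.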

[17] = Half life in mouse at 25 mg/kg, po; assay type: ADME, organism-based; set-up: dose 25 mg/kg, route oral; conditions: in vivo
[18] = Permeability from apical to basal side of MDCK cells; assay type: ADME, cell-based, Canis lupus familiaris; conditions: dog, read-out: permeability
In short: (§3)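 MDCK monolayer permeability measured in A→B and B→A directions, expressed as ×10⁻⁶ cm/s; efflux ratio taken as B:A over A:B.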

[19] = Plasma protein binding in mouse; assay type: ADME, cell-free; conditions: read-out: PPB (converted)
[20] = organism: Rattus norvegicus; assay: Unbound clearance in rat; assay type: ADME, organism-based; conditions: in vivo
[21] = Clearance in mouse at 1 mg/kg, iv; assay type: ADME, organism-based; set-up: dose 1 mg/kg, route intravenous; conditions: in vivo
[22] = Solubility of the compound at pH 6.5; assay type: physicochemical; conditions: buffer
In short: (§4)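 Solubility measured in aqueous buffer at pH 6.5 and in fasted-state simulated intestinal fluid (FASSIF), expressed in […].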

[23] = Volume of distribution at steady state in mouse at 1 mg/kg, iv; assay type: ADME, organism-based; set-up: dose 1 mg/kg, route intravenous; conditions: in vivo, read-out: Vdss
[24] = tested on: Mus musculus; assay: (§5) AUC in mouse at 1 mg/kg, iv; assay type: ADME, organism-based, Plasma; set-up: dose 1 mg/kg, route intravenous; conditions: in vivo
[25] = tested on: Mus musculus; assay: Inhibition of MEK-mediated ERK1/2 Thr185/Tyr187 phosphorylation in human HCT116 cells xenografted in nude nu/nu mouse at 25 mg/kg, po administered as single dose after 8 hrs relative to vehicle-treated control; assay type: functional; conditions: HCT-116, 8 h
[26] = Solubility of the compound in fasted state simulated intestinal fluid; assay type: physicochemical; in short: as §4
[27] = tested on: Mus musculus; assay: Toxicity in nude nu/nu mouse bearing human HCT116 xenograft assessed as body weight loss at 75 mg/kg, po administered QD for 3 weeks relative to vehicle-treated; assay type: organism-based; set-up: dose 75 mg/kg, route oral; conditions: in vivo, 504 h; in short: as §2
[28] = tested on: Mus musculus; assay: Toxicity in nude nu/nu mouse bearing human HCT116 xenograft assessed as body weight loss at 5 mg/kg, po administered QD for 3 weeks relative to vehicle-treated; assay type: organism-based; set-up: dose 5 mg/kg, route oral; conditions: in vivo, 504 h; in short: as §2
[29] = tested on: Mus musculus; assay: Oral bioavailability in mouse at 25 mg/kg; assay type: ADME, organism-based; conditions: in vivo; in short: as §1
[30] = tested on: HCT-116; assay: Antitumor activity against human HCT116 cells xenografted in nude nu/nu mouse assessed as tumor growth inhibition at 5 mg/kg, po administered QD for 3 weeks relative to vehicle-treated control; assay type: functional; in short: as §2
[31] = tested on: Mus musculus; assay: (§6) AUC in mouse at 25 mg/kg, po; assay type: ADME, organism-based, Plasma; set-up: dose 25 mg/kg, route oral; conditions: in vivo; in short: as §1
[32] = tested on: Rattus norvegicus; assay: Drug metabolism in rat assessed as hydroxamate cleavage at 5 mg/kg, po; assay type: ADME, organism-based; set-up: dose 5 mg/kg, route oral; conditions: in vivo
[33] = Permeability from basal to apical side of MDCK cells; assay type: ADME, cell-based, Canis lupus familiaris; conditions: dog, read-out: permeability; in short: as §3
[34] = Half life in mouse at 1 mg/kg, iv; assay type: ADME, organism-based; set-up: dose 1 mg/kg, route intravenous; conditions: in vivo
[35] = tested on: Rattus norvegicus; assay: Drug metabolism in rat assessed as glucuronidation at 5 mg/kg, po; assay type: ADME, organism-based; set-up: dose 5 mg/kg, route oral; conditions: in vivo
[36] = tested on: Rattus norvegicus; assay: Unbound AUC in po dosed rat; assay type: ADME, organism-based; conditions: in vivo
[37] = molecular target: Cytochrome P450 2C9 (Homo sapiens, UniProt P11712); assay: Inhibition of CYP2C9; assay type: ADME
[38] = molecular target: Cytochrome P450 2C19 (Homo sapiens, UniProt P33261); assay: Inhibition of CYP2C19; assay type: ADME
[39] = as §5; assay type: ADME, organism-based, Plasma; set-up: dose 1 mg/kg, route intravenous; conditions: plasma
[40] = as §6; assay type: ADME, organism-based, Plasma; set-up: dose 25 mg/kg, route oral; conditions: plasma; in short: as §1
[41] = Efflux ratio of permeability from basal to apical to apical to basal side of MDCK cells; assay type: ADME, cell-based, Canis lupus familiaris; conditions: dog; in short: as §3

T1 sequence (Q02750 whole entry): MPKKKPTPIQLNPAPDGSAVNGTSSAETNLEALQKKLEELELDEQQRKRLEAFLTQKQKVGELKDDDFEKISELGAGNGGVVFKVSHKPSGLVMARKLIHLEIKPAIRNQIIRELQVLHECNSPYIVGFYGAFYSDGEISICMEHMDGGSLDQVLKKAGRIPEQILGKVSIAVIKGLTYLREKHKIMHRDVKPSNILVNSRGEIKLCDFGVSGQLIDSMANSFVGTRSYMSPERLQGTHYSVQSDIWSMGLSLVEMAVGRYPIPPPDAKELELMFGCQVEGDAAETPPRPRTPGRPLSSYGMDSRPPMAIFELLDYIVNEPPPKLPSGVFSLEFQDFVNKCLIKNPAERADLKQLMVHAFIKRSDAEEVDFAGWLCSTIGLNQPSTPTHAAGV
Sequence of Cytochrome P450 2C9 (P11712 whole entry): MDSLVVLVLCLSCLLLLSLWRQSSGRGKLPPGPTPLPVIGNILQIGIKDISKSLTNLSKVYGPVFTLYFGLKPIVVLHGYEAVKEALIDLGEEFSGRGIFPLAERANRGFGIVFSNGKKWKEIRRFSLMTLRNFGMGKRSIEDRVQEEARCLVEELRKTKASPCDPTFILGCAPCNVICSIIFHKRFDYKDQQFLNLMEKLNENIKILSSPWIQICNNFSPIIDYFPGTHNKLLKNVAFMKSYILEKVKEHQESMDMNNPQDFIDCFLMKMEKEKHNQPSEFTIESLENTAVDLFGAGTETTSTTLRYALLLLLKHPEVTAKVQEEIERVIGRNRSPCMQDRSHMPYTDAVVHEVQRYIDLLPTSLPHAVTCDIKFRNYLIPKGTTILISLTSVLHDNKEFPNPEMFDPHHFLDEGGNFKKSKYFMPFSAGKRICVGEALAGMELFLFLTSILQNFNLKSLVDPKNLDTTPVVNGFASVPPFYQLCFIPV
Sequence of Cytochrome P450 2C19 (P33261 whole entry): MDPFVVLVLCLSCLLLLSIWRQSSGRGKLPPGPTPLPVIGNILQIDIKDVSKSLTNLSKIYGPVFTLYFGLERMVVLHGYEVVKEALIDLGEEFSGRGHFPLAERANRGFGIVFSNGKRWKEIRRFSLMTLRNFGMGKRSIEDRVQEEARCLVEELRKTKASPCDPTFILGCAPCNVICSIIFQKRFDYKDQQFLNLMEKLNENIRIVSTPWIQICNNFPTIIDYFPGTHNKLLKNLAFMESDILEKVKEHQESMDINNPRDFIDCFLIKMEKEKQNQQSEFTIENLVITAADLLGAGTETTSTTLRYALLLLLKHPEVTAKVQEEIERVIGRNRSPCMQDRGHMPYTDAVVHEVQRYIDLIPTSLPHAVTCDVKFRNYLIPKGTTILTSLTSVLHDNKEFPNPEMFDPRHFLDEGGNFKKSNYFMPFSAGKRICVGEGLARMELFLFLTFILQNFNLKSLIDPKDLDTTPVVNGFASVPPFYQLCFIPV

O=C(NOC[C@H](O)CO)c1oc2ccncc2c1Nc1ccc(I)cc1F
EC50 [1]: 314 nM | EC50 [2]: 264 nM

O=C(NOCC1CC1)c1ccc2[nH]ncc2c1Nc1ccc(I)cc1F
EC50 [1]: 127 nM | EC50 [2]: 9 nM

O=C(NOCCO)c1ccc2[nH]ncc2c1Nc1ccc(Br)cc1F
IC50 [3]: 125 nM | AUC [4]: 0.75 µM·h | Ratio [5]: 1.5 | fraction unbound [6]: 0.035 | EC50 [7]: 6.4 nM | bioavailability [8]: 34% | Vd [9]: 1.5 L/kg | AUC [10]: 1.29 µM·h | Ratio [11]: 0.15 | Ratio EC50 [12]: 8 | EC50 [13]: 3.4 nM | EC50 [1]: 193 nM | clearance [14]: 54 mL/min/kg | EC50 [2]: 19 nM | half-life [15]: 0.36 h

O=C(NOCCO)c1ccc2[nH]ncc2c1Nc1ccc(I)cc1F
AUC [4]: 1.01 µM·h | fraction unbound [6]: 0.039 | growth inhibition (GI) [16]: Active | half-life [17]: 2.9 h | Papp A→B [18]: 9.9 ×10⁻⁶ cm/s | fraction unbound [19]: 0.03 | bioavailability [8]: 21% | CL free [20]: 923 mL/min/kg | Vd [9]: 2.4 L/kg | clearance [21]: 88 mL/min/kg | solubility [22]: 80 µg/mL (≈ 175 µM) | AUC [10]: 1.06 µM·h | Vd [23]: 2 L/kg | AUC [24]: 0.41 µM·h | inhibition in vivo at 25 mg/kg [25]: 70% | solubility [26]: 180 µg/mL (≈ 395 µM) | Activity [27]: 10% | Activity [28]: Non-toxic | F [29]: 94% | inhibition in vivo at 5 mg/kg ([30]; HCT-116, 504 h, read-out: GI): 94% | AUC [31]: 1.96 µM·h | Drug metabolism [32]: Active | EC50 [1]: 16 nM | clearance [14]: 36 mL/min/kg | Papp B→A [33]: 13.8 ×10⁻⁶ cm/s | EC50 [2]: 2 nM | half-life [34]: 0.6 h | half-life [15]: 1.4 h | Drug metabolism [35]: Active | fAUC [36]: 0.04 µM·h

O=C(NOC[C@H](O)CO)c1ccc2cnsc2c1Nc1ccc(I)cc1F
IC50 [3]: 20 nM | AUC [4]: 2.2 µM·h | Ratio [5]: 2.9 | fraction unbound [6]: 0.008 | EC50 [7]: 1.1 nM | bioavailability [8]: 51% | CL free [20]: 1875 mL/min/kg | Vd [9]: 0.97 L/kg | AUC [10]: 5.7 µM·h | Ratio [11]: 0.47 | EC50 [13]: 0.9 nM | EC50 [1]: 62 nM | clearance [14]: 15 mL/min/kg | EC50 [2]: 10 nM | half-life [15]: 1.6 h | fAUC [36]: 0.046 µM·h

CCONC(=O)c1ccc2[nH]ncc2c1Nc1ccc(I)cc1F
IC50 [3]: 93 nM | EC50 [7]: 2.4 nM | EC50 [13]: 1.3 nM | EC50 [1]: 132 nM | EC50 [2]: 4.9 nM

O=C(NCCCO)c1ccc2[nH]ncc2c1Nc1ccc(I)cc1F
IC50 [3]: > 10000 nM

O=C(NOCCO)c1ccc2cnsc2c1Nc1ccc(I)cc1F
inhibition (INH) [37]: Not Active | inhibition (INH) [38]: Not Active | EC50 [1]: 44 nM | EC50 [2]: 7 nM

C[C@H](O)CONC(=O)c1oc2c(F)cncc2c1Nc1ccc(I)cc1F
IC50 [3]: 35 nM | Ratio [5]: 5 | EC50 [7]: 7.2 nM | fraction unbound [19]: 0.016 | clearance [21]: 7.7 mL/min/kg | Vd [23]: 0.71 L/kg | AUC [39]: 4.42 µM·h | Ratio [11]: 0.65 | F [29]: 173% | Ratio EC50 [12]: 8 | Activity [30]: Active | AUC [40]: 192 µM·h | EC50 [13]: 4 nM | EC50 [1]: 175 nM | EC50 [2]: 23 nM | half-life [34]: 2.3 h

O=C(NOC[C@H](O)CO)c1ccc2[nH]ncc2c1Nc1ccc(I)cc1F
IC50 [3]: 15 nM | Ratio [5]: 2 | EC50 [7]: 3.7 nM | Papp A→B [18]: 2 ×10⁻⁶ cm/s | Ratio [11]: 0.8 | efflux ratio [41]: 3.5 | EC50 [13]: 0.4 nM | EC50 [1]: 31 nM | Papp B→A [33]: 7.1 ×10⁻⁶ cm/s | EC50 [2]: 12 nM
